Test results reported in paper PMC2941776 (ACS chemical biology, 2008).
“And” between values parts separate entries of the source, which are not always exact repeats. Equal entries are not always repeated. Where two headings read alike, the source gives them in different places.

How the values were obtained:
[1] = system: HIV-1 RT variant with Cys38 and Cys280 removed from p66 and p51; assay: RNase H inhibition, RT variant lacking Cys38 and Cys280; type: biochemical; details: Cys38 and Cys280 removed from both subunits
Thr473Cys RT = Thr473Cys RT (Human immunodeficiency virus type 1 group M subtype B, UniProt P03366, T1072C); assay: RNase H inhibition, Thr473Cys RT; type: biochemical, HIV-1; details: Thr473 replaced with cysteine
HIV-1 RT Tyr501Trp = HIV-1 RT Tyr501Trp (Human immunodeficiency virus type 1 group M subtype B, UniProt P03366, Y1100W); assay: FRET-based RNase H assay, Tyr501Trp RT; type: biochemical
HIV-1 RNase H activity = assay: Yonetani–Theorell analysis of RNase H inhibition; type: biochemical; details: NSC727447 0.25–16 μM, β-thujaplicinol 0.1–0.4 μM; substrate 250 nM, enzyme 4 nM
Method in brief: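 FRET RNase H assay: 18-nt 3'-fluorescein RNA annealed to 5'-dabcyl DNA (250 nM), enzyme 4 nM. Test compound at 0, 0.25, 0.5, 1, 2, 4, 8, 16 μM, each at β-thujaplicinol 0, 0.1, 0.2, 0.4 μM. Substrate added to start; fluorescence followed for 60 min. Inverse rate (ΔRFU/min) fitted to the Yonetani–Theorell equation to obtain interaction term γ.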

[2] = molecular target: HIV-1 RT DNA polymerase activity (Human immunodeficiency virus type 1, UniProt P03366); assay: DNA polymerase activity in the absence of pyrophosphorolysis; type: biochemical; details: 50 μM, data not shown
[3] = system: wild-type RT / RNA-DNA hybrid complex; assay: Electrophoretic mobility shift analysis, wild-type RT on RNA/DNA hybrid; type: binding, HIV-1; details: 50 μM; gel-mobility shift
Method in brief: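 Mobility-shift assay: RT 250 nM with RNA/DNA hybrid 50 nM (14 nt RNA–8 nt DNA chimera annealed to 22 nt DNA, mimicking tRNA primer removal) in 50 mM Tris/HCl pH 7.8, 50 mM NaCl. Test compound 0.6–50 μM. Complexes resolved by nondenaturing electrophoresis and detected by autoradiography.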

[4] = molecular target: HIV-1 RT RNase H activity (wild type p66/p51) (Human immunodeficiency virus type 1, UniProt P03366); assay: FRET-based RNase H assay, wild-type HIV-1 RT; type: biochemical
HIV-1 RT Tyr501Az-Phe = HIV-1 RT Tyr501Az-Phe (Human immunodeficiency virus type 1, UniProt P03366, Y1100X); assay: FRET-based RNase H assay, Tyr501Az-Phe RT; type: biochemical
p66^501BpF/p51 RT = p66^501BpF/p51 RT (Human immunodeficiency virus type 1, UniProt P03366, Y1100X); assay: FRET-based RNase H assay, Tyr501Bp-Phe RT; type: biochemical, HIV-1; details: for IC50: IC50, RNase H activity, Tyr501Bp-Phe RT

## NC(=O)c1c(N)sc2c1CCCCC2 [NSC727447, 2-amino-5,6,7,8-tetrahydro-4H-cyclohepta[b]thiophene-3-carboxamide]
[1]
  sensitivity of mutant enzyme to inhibitor: retained sensitivity
Thr473Cys RT
  sensitivity of mutant enzyme to inhibitor vs wild type: increased sensitivity
HIV-1 RT Tyr501Trp
  IC50: 70.6 µM
HIV-1 RT Tyr501Trp; Tyr501Trp RT vs wild type
  fold decrease in inhibitor potency vs wild type: ~ 11 fold
HIV-1 RNase H activity
  mode of interaction with β-thujaplicinol (NSC18806), Yonetani–Theorell: mutually exclusive inhibitors
[2]
  inhibition of DNA polymerase activity: insensitive to inhibition
[3]
  effect on affinity of RT for RNA/DNA substrate: unaffected
[4]
  IC50: 6.6 µM
HIV-1 RT Tyr501Az-Phe
  IC50: 89.6 µM
HIV-1 RT Tyr501Az-Phe; Tyr501Az-Phe RT vs wild type
  fold decrease in inhibitor potency vs wild type: 14 fold
p66^501BpF/p51 RT
  IC50: 197 µM and 196 µM
p66^501BpF/p51 RT; p66^501BpF/p51 RT vs wild type
  fold resistance vs wild type: ~30 fold

## Cc1sc(NC(=O)c2ccco2)c(C(N)=O)c1C [NSC727448, N-[3-(aminocarbonyl)-4,5-dimethyl-2-thienyl]-2-furancarboxamide]
[4]
  IC50: ~5.5 µM
p66^501BpF/p51 RT
  IC50: ~220 µM

## CC(C)c1ccc(O)c(=O)c(O)c1 [β-thujaplicinol, reference compound]
[4]
  IC50: 0.25 ± 0.023 µM

## manicol [reference compound]
[4]; read-out: IC50, RNase H activity, wild-type RT, FRET substrate
  IC50: 0.6 ± 0.09 µM
